Measured values reported in ChEMBL document CHEMBL4422612, “Small Molecule Inhibitor that Stabilizes the Autoinhibited Conformation of the Oncogenic Tyrosine Phosphatase SHP2” (J Med Chem, 2019).
Where a chain is given by its changes, count along the chain named. Activity calls are given as the source filed them. The rule behind the calls is not given here.

Columns and labels:
[1] = system: NCI-H661; assay: Induction of cell cycle arrest in human NCI-H661 cells at 10 to 20 uM after 24 hrs by propidium iodide-staining based FACS analysis; format: functional
Method in brief: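 H661 cells treated with 0, 10 or 20 µM for 24 h; cell cycle profile by propidium iodide staining and FACS. Profiles are representative of three independent experiments.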

[2] = target: T1, Tyrosine-protein phosphatase non-receptor type 11 (Mus musculus) (UniProt P35235); assay: Inhibition of SHP2 in mouse Ba/F3 cells assessed as reduction in IL3-stimulated ERK phosphorylation pretreated for 4 hrs followed by IL3 stimulation and measured after 5 to 60 mins by Western blot analysis; format: cell-based
T1 sequence (whole entry): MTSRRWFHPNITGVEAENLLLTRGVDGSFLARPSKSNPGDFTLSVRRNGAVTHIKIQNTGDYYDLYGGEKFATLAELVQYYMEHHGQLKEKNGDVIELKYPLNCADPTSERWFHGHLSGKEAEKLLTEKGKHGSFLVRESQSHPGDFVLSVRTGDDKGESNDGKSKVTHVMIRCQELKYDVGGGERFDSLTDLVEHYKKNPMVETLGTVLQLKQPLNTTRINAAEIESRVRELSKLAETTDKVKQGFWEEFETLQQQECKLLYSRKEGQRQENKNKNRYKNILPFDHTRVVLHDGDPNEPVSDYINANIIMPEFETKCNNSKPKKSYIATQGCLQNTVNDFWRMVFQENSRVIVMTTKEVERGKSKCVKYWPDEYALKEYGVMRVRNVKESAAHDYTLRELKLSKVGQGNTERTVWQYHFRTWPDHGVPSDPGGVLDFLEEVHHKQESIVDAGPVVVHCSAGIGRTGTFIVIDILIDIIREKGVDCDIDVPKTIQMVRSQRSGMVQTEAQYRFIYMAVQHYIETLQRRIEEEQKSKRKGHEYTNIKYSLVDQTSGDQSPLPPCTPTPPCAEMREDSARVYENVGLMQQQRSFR
Method in brief: (§1)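 Ba/F3 cells starved overnight in serum- and cytokine-free RPMI1640. Treated with 20 µM compound for 4 h, then IL-3 (2 ng/mL) for the indicated times. RIPA lysates (50 µg) immunoblotted for p-Erk, p-Akt, p-Jak2 and p-Stat5, then reprobed for total proteins. Representative of three experiments.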

[3] = target: T2, Tyrosine-protein phosphatase non-receptor type 11 (Homo sapiens) (UniProt Q06124); assay: Inhibition of human wild-type full length SHP2 at 20 uM using H-Glu-Phe-pTyr-Ala-Glu-Val-Gly-Arg-Ser-ProPro-Asp-Pro-Ala-Lys as substrate in presence of 0.001% Triton X
T2 sequence (whole entry): T1 sequence (whole entry) with V450M, V550A, R590K
Method in brief: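 Full-length SHP2 or SHP1 (0.1 µg) preincubated with compound 30 min at room temperature in 25 mM Tris-HCl pH 7.4, 50 mM NaCl, 5 mM DTT, 2.5 mM EDTA. Phospho-peptide substrate added to 50 µM final; 30 min at 30 °C. Released phosphate read by Malachite Green at OD620. IC50 from six concentrations; three experiments.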

[4] = target: T2, Tyrosine-protein phosphatase non-receptor type 11 (Homo sapiens); assay: Mixed type inhibition of human wild-type full length SHP2 assessed as substrate [Et] at 20 uM using H-Glu-Phe-pTyr-Ala-Glu-Val-Gly-Arg-Ser-Pro-Pro-Asp-Pro-Ala-Lys as substrate by Lineweaver-Burk plot analysis (reference value: 0.029 uM)
[5] = target: T2, Tyrosine-protein phosphatase non-receptor type 11 (Homo sapiens); assay: Binding affinity to His-tagged SHP2 (unknown origin) assessed as melting temperature at 5 uM measured every 50 secs by thermal shift assay (reference value: 43.5 +/- 0.95 degC)
[6] = target: T1, Tyrosine-protein phosphatase non-receptor type 11 (Mus musculus); assay: Inhibition of SHP2 in mouse Ba/F3 cells assessed as reduction in IL3-stimulated JAK2 phosphorylation pretreated for 4 hrs followed by IL3 stimulation and measured after 5 to 60 mins by Western blot analysis; format: cell-based; method in brief: as §1
[7] = target: T1, Tyrosine-protein phosphatase non-receptor type 11 (Mus musculus); assay: Inhibition of SHP2 in mouse Ba/F3 cells assessed as reduction in IL3-stimulated STAT5 phosphorylation pretreated for 4 hrs followed by IL3 stimulation and measured after 5 to 60 mins by Western blot analysis; format: cell-based; method in brief: as §1
[8] = system: NCI-H596; assay: Growth inhibition of human NCI-H596 cells after 48 hrs by cell proliferation-based assay; format: functional
Method in brief: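 H661 (PTPN11 N58S/+) and H596 (WT PTPN11) lung cancer cells exposed to a concentration series for 48 h, DMSO as control. Cell number measured by One Solution proliferation assay. Triplicates from one of three repeated experiments.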

[9] = target: T1, Tyrosine-protein phosphatase non-receptor type 11 (Mus musculus); assay: Inhibition of PTPN11 in PTPN11-expressing mouse embryonic fibroblasts assessed as inhibition of cell growth at 6 uM after 24 to 72 hrs by cell proliferation-based assay
Method in brief: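 Ptpn11 fl/fl and Ptpn11 +/+ MEFs, both Ade-Cre+, infected with adeno-Cre, then given 6 µM compound or DMSO. Growth measured at 24, 48 and 72 h by One Solution proliferation assay. SHP2 loss confirmed by immunoblot. Triplicates from one of three experiments.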

[10] = target: T2, Tyrosine-protein phosphatase non-receptor type 11 (Homo sapiens); assay: Binding affinity to full length wild type GST-tagged SHP2 (unknown origin) luminescence spectrometry-based quenching assay
Method in brief: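 Intrinsic fluorescence quenching of full-length WT GST-SHP2 held at 3.0 µM in 20 mM Tris-HCl pH 7.5 while compound concentration is increased. Excitation 295 nm, emission 360–500 nm. Compound-alone fluorescence subtracted; intensities are relative. Triplicates shown from one of three repeats.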

Question: What does the source list for CCOc1cc(O)c(C(=O)/C=C/c2ccc(Cl)cc2Cl)cc1CN1CCC=C(n2c(=O)[nH]c3ccccc32)C1?
Answer: Activity [1]: Active; inhibition [2]: Dose-dependent effect; inhibition [3]: Active; Activity [4]: 0.029 µM; Tm [5]: 46.3 °C; inhibition [6]: Dose-dependent effect; inhibition [7]: Dose-dependent effect; growth inhibition (GI) [8]: Dose-dependent effect; growth inhibition (GI) [9]: Active; Activity [10]: Dose-dependent effect
